In publication PMC9052103 (RSC Advances, 2020):
Read-outs that look alike come from different tables or passages of the source.

Columns and labels:
S. aureus ATCC 29213 [1] = experiment: MIC, 96-well microtiter broth dilution; assay type: cell-based; details: Staphylococcus aureus
S. aureus ATCC 43300 = experiment: MIC, 96-well microtiter broth dilution; assay type: cell-based; details: Staphylococcus aureus, ATCC43300|MRSA, read-out: MIC S. aureus ATCC 43300
S. aureus ATCC BAA-41 = experiment: MIC, 96-well microtiter broth dilution; assay type: cell-based; details: Staphylococcus aureus, ATCCBAA41|MRSA, read-out: MIC S. aureus ATCC BAA-41
S. aureus ATCC BAA-1747 = experiment: MIC, 96-well microtiter broth dilution; assay type: cell-based; details: Staphylococcus aureus, ATCCBAA1747|MRSA, read-out: MIC S. aureus ATCC BAA-1747
S. aureus ATCC BAA-1720 = experiment: MIC, 96-well microtiter broth dilution; assay type: cell-based; details: Staphylococcus aureus, ATCCBAA1720|MRSA, read-out: MIC S. aureus ATCC BAA-1720
E. faecalis ATCC 29212 = experiment: MIC, 96-well microtiter broth dilution; assay type: cell-based; details: Enterococcus faecalis, ATCC29212, read-out: MIC E. faecalis ATCC 29212
E. faecium ATCC 49624 = experiment: MIC, 96-well microtiter broth dilution; assay type: cell-based; details: Enterococcus faecium, ATCC49624, read-out: MIC E. faecium ATCC 49624
E. faecium ATCC 700221 = experiment: MIC, 96-well microtiter broth dilution; assay type: cell-based
[2] = test system: S. epidermidis ATCC 12228; experiment: MIC, 96-well microtiter broth dilution; assay type: cell-based; details: Staphylococcus epidermidis, ATCC12228, read-out: MIC S. epidermidis ATCC 12228
E. coli ATCC 25922 = experiment: MIC, 96-well microtiter broth dilution; assay type: cell-based; details: Escherichia coli, ATCC25922, read-out: MIC E. coli ATCC 25922
E. coli ATCC 8739 = experiment: MIC, 96-well microtiter broth dilution; assay type: cell-based; details: Escherichia coli, ATCC8739, read-out: MIC E. coli ATCC 8739
[3] = test system: human bronchial epithelium cells (16HBE); experiment: CCK-8 cytotoxicity assay; assay type: cell-based; details: 48 h, read-out: IC50 16HBE
Outline: (§1)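 Cells seeded at 5000 per well and allowed to adhere overnight at 37 °C, then exposed to test compound for 48 h. CCK-8 reagent added for a further 3 h, with absorbance read at 450 nm. Triplicates.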

[4] = test system: human renal tubular epithelial cells (HK-2); experiment: CCK-8 cytotoxicity assay; assay type: cell-based; details: Epithelial cell, 48 h, read-out: IC50 HK-2
Outline: as §1

[5] = test system: mouse fibroblast cells (L929); experiment: CCK-8 cytotoxicity assay; assay type: cell-based; details: L929, 48 h, read-out: IC50 L929
Outline: as §1

SaFtsZ = SaFtsZ (Staphylococcus aureus, UniProt P0A031); experiment: SaFtsZ binding affinity assay; parameters: species or system S. aureus
Outline: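 Fluorescence titration at 25 °C in 50 mM Tris–HCl pH 7.4, 50 mM KCl, 2 mM magnesium acetate. Test compound at 3.51 or 3.68 μM titrated with SaFtsZ in 0.4 μM steps (0.4–6.4 μM), equilibrating 2 min per step. Excitation 493 nm, emission 500–700 nm, buffer-titration background subtracted. Kd obtained by nonlinear fit to an independent-site model.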

S. aureus FtsZ = target: T1, S. aureus FtsZ (Staphylococcus aureus, UniProt P0A031); experiment: Light-scattering assay of FtsZ polymerization; assay type: biochemical
T1 sequence (P0A031 1-390): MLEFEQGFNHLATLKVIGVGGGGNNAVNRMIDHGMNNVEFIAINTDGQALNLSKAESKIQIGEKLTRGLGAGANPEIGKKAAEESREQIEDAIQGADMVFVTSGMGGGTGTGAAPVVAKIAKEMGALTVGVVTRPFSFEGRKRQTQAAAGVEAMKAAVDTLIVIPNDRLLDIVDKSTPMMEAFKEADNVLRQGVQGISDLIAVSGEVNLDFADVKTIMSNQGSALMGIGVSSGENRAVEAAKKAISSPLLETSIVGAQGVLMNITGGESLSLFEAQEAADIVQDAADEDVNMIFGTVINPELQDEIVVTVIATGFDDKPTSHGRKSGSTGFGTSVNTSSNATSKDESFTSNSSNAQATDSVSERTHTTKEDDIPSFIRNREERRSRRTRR
Outline: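 S. aureus FtsZ (4 μM) in 50 mM MOPS pH 6.5, preincubated 10 min at 25 °C with 1% DMSO vehicle or test compound. Baseline set after adding 50 mM KCl and 10 mM MgCl2. After 10 min, 1 mM GTP added. 90° light scattering (excitation/emission 600 nm) followed for 25 min, with blank background subtracted. Rate and extent of polymerization calculated. Triplicates.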

S. aureus FtsZ (SaFtsZ) = S. aureus FtsZ (SaFtsZ) (Staphylococcus aureus, UniProt P0A031); experiment: GTPase activity assay; assay type: biochemical
Outline: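 Phosphate-release kit assay: S. aureus FtsZ (7.3 μM) in assay buffer with 1% DMSO vehicle or varied concentrations of test compound. Reaction started with 200 μM GTP and run 30 min at room temperature. Colour reagent added for another 30 min to stop the reaction, and inorganic phosphate read at 620 nm. Triplicates.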

B. subtilis 168 = experiment: Bacterial morphology study; assay type: cell-based; details: 0.5 μg mL^−1 for 4 h; control group 5–10 μm
Z-ring in B. subtilis = experiment: Visualization of Z-ring; assay type: cell-based; details: 0.5 × MIC, 4 h
Outline: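 B. subtilis carrying IPTG-inducible GFP-FtsZ plasmid grown in LB with 30 μg mL−1 chloramphenicol at 37 °C with shaking; overnight culture diluted to 1% in LB with 40 μM IPTG plus test compound at 0.5 × MIC, 4 h at 37 °C. Cells fixed, resuspended in PBS, placed on 0.1% (w/v) poly-L-lysine-coated slides; imaged by confocal microscopy, 40× oil immersion.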

S. aureus ATCC 29213 [6] = experiment: In vitro drug resistance development, serial passage; assay type: cell-based
Outline: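 Serial passage against S. aureus ATCC 29213: culture from the 0.5 × MIC well of the prior MIC plate diluted to 5 × 10^5 CFU mL−1 and exposed to a range of test compound concentrations. MIC read after 24 h at 37 °C. Cycle repeated 35 times. Ciprofloxacin, vancomycin and rifampin passaged in parallel.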

MRSA strains = experiment: MIC, summary over MRSA strains; assay type: cell-based, S. aureus; details: Staphylococcus aureus, read-out: MIC against MRSA
[7] = test system: E. faecium, S. epidermidis and E. coli; experiment: MIC, summary over E. faecium, S. epidermidis and E. coli; assay type: cell-based; details: read-out: MIC against E. faecium, S. epidermidis and E. coli
[8] = test system: drug-resistant K. pneumoniae, A. baumannii, P. aeruginosa and E. cloacae

Work on `Cc1cc(/C=C2\Sc3ccccc3N2CCCN2CCC(C)CC2)c2ccccc2[n+]1C.[I-]` [Compound 4a4, (Z)-1,2-Dimethyl-4-((3-(3-(4-methylpiperidin-1-yl)propyl)benzo[d]thiazol-2(3H)-ylidene)methyl)quinolin-1-ium iodide] yielded an MIC (S. aureus ATCC 29213 [1]; ATCC29213) of 1 µg/mL, an MIC (S. aureus ATCC 29213 [1]; ATCC29213, read-out: MIC S. aureus ATCC 29213) of 1 µg/mL and an MIC (S. aureus ATCC 29213 [1]; ATCC29213, read-out: S. aureus ATCC 29213 (MIC)) of 1 µg/mL. It also gave an MIC (S. aureus ATCC 43300) of 2 µg/mL, an MIC (S. aureus ATCC BAA-41) of 1 µg/mL and an MIC (S. aureus ATCC BAA-1747) of 2 µg/mL. For the same compound, the MIC (S. aureus ATCC BAA-1720) was 2 µg/mL, the MIC (E. faecalis ATCC 29212) was 2 µg/mL and the MIC (E. faecium ATCC 49624) was 1 µg/mL. It also gave an MIC (E. faecium ATCC 700221; Enterococcus faecium, ATCC700221) of 2 µg/mL, an MIC (E. faecium ATCC 700221; read-out: MIC against VRE) of 2 to 16 µg/mL and an MIC [2] of 0.5 µg/mL. For the same compound, the MIC (E. coli ATCC 25922) was 0.5 µg/mL, the MIC (E. coli ATCC 8739) was 1 µg/mL and the IC50 [3] was 14.3 µg/mL. It also gave an IC50 [4] of 26 µg/mL, an IC50 [5] of 12.6 µg/mL and a Kd (SaFtsZ) of 125 nM. For the same compound, the “Effect on FtsZ polymerization at a concentration gradient” value (S. aureus FtsZ; 0.125–0.5 μg mL^−1) was “enhance FtsZ polymerization in a dose-dependent manner”, the “Light scattering signal compared to control (FtsZ polymerization)” value (S. aureus FtsZ; same concentration, 0.125 μg mL^−1) was “significant increase in light scattering signal” and the “Effect on GTPase activity of SaFtsZ” value (S. aureus FtsZ (SaFtsZ)) was “did not show any effect”. For the same compound, the “Cell length of B. subtilis 168” value (B. subtilis 168) was > 10 μm, the “Effect on Z-ring formation (GFP-FtsZ localization)” value (Z-ring in B. subtilis) was “promoted the mislocalization of the FtsZ protein” and the “Increase of MIC after 35 passages” value (S. aureus ATCC 29213 [6]) was 16 fold. The MIC (MRSA strains) was 1 to 8 µg/mL, the MIC [7] was 0.5 to 2 µg/mL and the “Antibacterial activity against drug-resistant K. pneumoniae, A. baumannii, P. aeruginosa and E. cloacae” value [8] was “moderate antibacterial activity”.
